Only some compounds are listed: those with a hit (about 3.5% of all), similar ones and a draw of the others.
esBAF inh: Bmi1 luciferase reporter increase in mESCs, primary screen, esBAF inhibitor project, mouse ES cells, Bmi1 luciferase knock-in, single point. 24 h; 100% = twice the neutral-well signal. 350,000 tested, 2% active. reporter increase, % at 12.5 µM; in the data active = activation above about 40%; inconclusive = no clear call, values can overlap the other calls;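 also: 0% = median of the plate's neutral control wells and 100% = double that signal; a rise in the Bmi1 reporter signal indicates esBAF inhibition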
Cneo AK release: Cryptococcus neoformans cell lysis inducers, primary screen, AK release luminescence, single concentration | C. neoformans lysis, adenylate kinase release luminescence, 4 h; normalised: neutral wells 0, clomiphene wells 100 | lysis activity, % at 15 µM | 360,000 tested, 0.2% active;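 active = mean lysis activity across replicates of at least 80%, whatever share of replicates individually reach that level; inactive = mean lysis activity below 80%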
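Assay system: C. neoformans cells. Amount: yeast cell density of 5 × 10^6 cells/mL. Technique: AK luminescence. Buffer or medium: YPD. Times: static 4 h at 37 °C with compound, 1 h detection. Dosing: single-point compound dose. Read-out: lysis from increased AK signal.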
Env fusion inh: inhibitors of HIV-1 Env-driven cell-cell fusion, primary screen, HeLa-JRFL effector, CEM21 target cells, luciferase; inhibition, % at 12.3 µM; 360,000 tested, 1.1% active; AID 651610, 2012;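 active = mean replicate inhibition score of at least 50 and every replicate individually at or above 50; inconclusive = only one of the two criteria met; inactive = mean below 50 and not all replicates reaching 50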;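 also: 0% = plate neutral controls and 100% = maraviroc near 300 nM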
MITF TRPM1 HTS: activators of MITF-driven TRPM1 promoter reporter, primary screen, cell-based, SK-MEL-5, luciferase, single point; SK-MEL-5 TRPM1-promoter luciferase, 24 h; % of positive control, neutral wells = 0; activation, % at 12.5 µM; 300,000 tested, 0.75% active; AID 588334, 2011;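 active = mean activation of at least 80% with every replicate also reaching 80%; inconclusive = mean reaches 80% but some replicate falls short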;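 also: 0% = neutral control wells and 100% = parthenolide positive control wells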
ERAP1 HTS inh: human ERAP1 aminopeptidase inhibitors, primary screen, biochemical, single point, plate reader. inhibition, % at 10.7 µM. recombinant ERAP1, Leu-AMC fluorescence, 60 min. 340,000 tested, 0.15% active. Endoplasmic reticulum aminopeptidase 1 (Homo sapiens), Q9NZ08;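 active = mean replicate inhibition of at least 30%, or all replicates individually reaching that 30% level; inactive = mean below 30% and not every replicate reaching it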;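 also: 0% = neutral control wells and 100% = L-leucinethiol positive control wells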
Target sequence (Q9NZ08 whole entry, looked up): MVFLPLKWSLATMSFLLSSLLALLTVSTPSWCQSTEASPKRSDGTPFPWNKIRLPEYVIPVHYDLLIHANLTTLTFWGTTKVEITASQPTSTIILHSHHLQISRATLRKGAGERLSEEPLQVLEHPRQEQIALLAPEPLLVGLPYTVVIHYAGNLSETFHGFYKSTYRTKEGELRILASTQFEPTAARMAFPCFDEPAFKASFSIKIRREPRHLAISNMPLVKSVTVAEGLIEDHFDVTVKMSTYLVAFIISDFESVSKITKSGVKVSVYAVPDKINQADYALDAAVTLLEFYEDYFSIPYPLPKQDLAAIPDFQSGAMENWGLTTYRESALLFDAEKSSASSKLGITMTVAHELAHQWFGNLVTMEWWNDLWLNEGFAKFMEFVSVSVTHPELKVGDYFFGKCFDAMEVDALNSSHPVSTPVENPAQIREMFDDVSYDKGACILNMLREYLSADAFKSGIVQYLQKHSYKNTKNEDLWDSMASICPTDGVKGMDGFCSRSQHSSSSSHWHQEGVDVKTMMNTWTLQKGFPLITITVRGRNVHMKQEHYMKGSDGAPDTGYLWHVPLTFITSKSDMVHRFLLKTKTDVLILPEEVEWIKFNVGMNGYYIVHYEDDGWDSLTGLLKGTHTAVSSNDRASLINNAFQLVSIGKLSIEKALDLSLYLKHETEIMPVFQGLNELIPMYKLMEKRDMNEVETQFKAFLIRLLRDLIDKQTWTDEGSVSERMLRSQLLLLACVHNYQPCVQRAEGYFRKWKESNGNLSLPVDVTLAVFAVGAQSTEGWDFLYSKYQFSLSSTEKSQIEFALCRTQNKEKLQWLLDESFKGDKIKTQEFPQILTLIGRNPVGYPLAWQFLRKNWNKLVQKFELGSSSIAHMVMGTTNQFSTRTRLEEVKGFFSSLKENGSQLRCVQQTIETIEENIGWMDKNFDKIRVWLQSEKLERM
Wnt act: Wnt/beta-catenin pathway activators, primary screen, cell-based, plate reader, single point; Wnt/beta-catenin reporter cell assay, activator; activation, % at 9.35 µM; 300,000 tested, 1.2% active; in the data active = activation above about 30%, passing the limit was not always enough; inconclusive = no clear call, values can overlap the other calls;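 also: 0% = neutral control wells and 100% = positive control wells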
* marks the source's active call; other numbers are inactive results; ? = inconclusive; · = no result given; [ ] = remark or other dose.

SMILES | esBAF inh | Cneo AK release | Env fusion inh | MITF TRPM1 HTS | ERAP1 HTS inh | Wnt act
Clc1cccc(CNc2ccn3nc(-c4cccc(Cl)c4)cc3n2)c1 | 58* | 1 | -21 | · | -2 | -3
Cc1cc(C)n(Cc2ccc(NC(=O)c3ccc(COc4ccccc4Br)cc3)cc2)n1 | 8 | 2 | 79* | -9 | · | ·
Cc1ccc(NC2=CC(=O)C(=O)c3ccccc32)c(C)c1 | -11 | 1 | 58* | · | -2 | 5
COCC(=O)Nc1ccc2c(c1)OC[C@H](C)N(C(=O)c1ccccn1)C[C@@H](C)[C@@H](OC)CN(C)C2=O | -5 | 0 | 5[16.7 µM] | · | · | ·
Cc1noc(C)c1-c1ccc(C(=O)Nc2cccc(C(F)(F)F)c2)c2occc12 | 53* | -8 | 6 | · | 7 | -1
Cc1ccc(S(=O)(=O)Nc2ccc3c(c2)C(=O)N([C@H](C)CO)C[C@H](C)[C@@H](CN(C)C(=O)Nc2ccc4c(c2)OCO4)OCCCC[C@H](C)O3)cc1 | 10 | 1 | -132[16.7 µM] | · | 2 | ·
O=[N+]([O-])c1ccc(N/N=C/c2ccccc2O)cc1 | 69* | -2 | -106 | 35 | -2 | 6
CN1[C@H](C(=O)NCc2ccncc2)[C@@H](CO)[C@@H]2Cn3c(ccc(-c4ccccc4F)c3=O)[C@@H]21 | 2 | -3 | · | · | -3 | ·
CN(C)C(=O)[C@@H]1[C@@H](CO)[C@@H]2Cn3c(ccc(C4=CCCCC4)c3=O)[C@H]1N2Cc1ccccc1F | 1 | -1 | · | · | -2 | ·
O=C(O)CCSc1nnc(-c2ccc3c(c2)OCO3)o1 | -53 | 0 | 69* | -37 | · | ·
Cc1ccnc(NC(=O)c2ccc(Cl)c(S(=O)(=O)N3CCCCC3)c2)c1 | 57* | 0 | · | 32 | -3 | 21
COc1cccc(N2CCN(c3ncccn3)CC2)c1 | 43* | · | · | 64 | · | ·
O=C(Nc1nccs1)c1c(O)c2c([nH]c1=O)CCCC2 | ? | · | -143 | 50 | -1 | 50*
Cc1ccc(S(=O)(=O)Nc2cccc3c2O[C@@H](CN(C)C(=O)Nc2cccc4ccccc24)[C@H](C)CN([C@@H](C)CO)C3=O)cc1 | 13 | · | 10[16.7 µM] | · | · | ·
C[C@@H]1CN([C@H](C)CO)C(=O)c2cc(NC(=O)Cc3ccccc3)ccc2O[C@@H](C)CCCCO[C@H]1CN(C)S(=O)(=O)c1cn(C)cn1 | 1 | -22 | 5[16.7 µM] | · | · | ·
Cc1c(C(=O)N2CCCCC2)oc2ccc(Br)cc12 | · | · | -42 | 75 | -1 | 22
CO[C@@H]1CN(C)C(=O)c2ccc(NS(=O)(=O)c3ccc(C)cc3)cc2OC[C@@H](C)N(Cc2ccccn2)C[C@H]1C | 2 | -3 | -16[16.7 µM] | · | 0 | ·
C[C@@H]1CN([C@H](C)CO)C(=O)c2cc(C#Cc3ccccc3F)cnc2O[C@H]1CN(C)C(=O)C1CC1 | 4 | -4 | 5[16.7 µM] | · | -1 | ·
COCC#Cc1cnc2c(c1)C(=O)N([C@@H](C)CO)C[C@@H](C)[C@H](CN(C)C(=O)c1cccnc1)O2 | 2 | -3 | -9[16.7 µM] | · | 1 | ·
O=C(Nc1cccc(O)c1)c1cc(-c2ccco2)on1 | 73* | 2 | · | 75 | · | ·
COc1ccc2c(C(=O)c3ccc(C)cc3)n(Cc3ccc(C(N)=O)cc3)[n+]([O-])c2c1 | 101* | -1 | -58 | 46 | -1 | ?
CC(=O)n1nc(-c2ccc(Cl)cc2)nc1NCc1ccco1 | 33 | -3 | -114 | 34 | · | ·
CCCc1cnc(N2CCN(C(=S)NC)CC2)nc1 | 37 | · | -35 | · | 3 | 40*
CC1=Nc2ccccc2N=C(N)C1c1ccccc1 (stereo unspecified) | 35 | · | -9 | 18 | 0 | 52*
COc1ccc(OC)c(N)c1 | · | -3 | 28 | -12 | · | -16
CCOC(=O)c1ccc(/[N+]([O-])=C/c2ccccc2)cc1 | 53* | -1 | -44 | 57 | 6 | 19
c1ccc(CNn2nnc3ccccc32)cc1 | · | · | -26 | · | -2 | 0

Source: PubChem
